Results as given in ChEMBL document CHEMBL1782009, “Synthesis and characterization of new types of halogenated and alkylated imidazolidineiminothiones and a comparative study of their antitumor, antibacterial, and antifungal activities” (Eur J Med Chem, 2011).

Key:
Format in all cases: functional
[1] = Antitumor activity against mouse EAC cells assessed as inhibition of cell viability at 100 ug/ml by Trypan blue assay; details: Ehrlich
How it was run: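 EAC cells were taken by needle aspiration of ascitic fluid from preinoculated mice and diluted 1:10 in saline. Then 0.1 mL of cell suspension, 0.8 mL RPMI 1640 and 0.1 mL compound were incubated 2 h at 37 °C. Dead cells were counted by trypan blue exclusion, and % non-viable = non-viable/total cells × 100.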

Escherichia coli = assay: Antibacterial activity against Escherichia coli NCTC 10416 at 5 mg/ml after 24 hrs by agar disc diffusion method; details: NCTC 10416, 24 h, read-out: DIZ
How it was run: (§1)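 Agar well-diffusion using 1 cm wells, each loaded with 100 of compound solution (5 mg/mL in DMF). Bacteria were maintained on nutrient agar and plated as a standard suspension. Plates were incubated 24 h at 35 °C, and inhibition zone diameters were measured.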

Micrococcus luteus = assay: Antibacterial activity against Sarcina lutea ATCC 934 at 5 mg/ml after 24 hrs by agar disc diffusion method; details: ATCC 934, 24 h, read-out: DIZ; how it was run: as §1
Bacillus subtilis = assay: Antibacterial activity against Bacillus subtilis NCTC 1040 at 5 mg/ml after 24 hrs by agar disc diffusion method; details: NCTC 1040, 24 h, read-out: DIZ; how it was run: as §1
Staphylococcus aureus = assay: Antibacterial activity against Staphylococcus aureus NCTC 7447 at 5 mg/ml after 24 hrs by agar disc diffusion method; details: NCTC 7447, 24 h, read-out: DIZ; how it was run: as §1
Candida albicans = assay: Antifungal activity against Candida albicans IMRU 3669 at 5 mg/ml by agar disc diffusion method; details: read-out: DIZ
Aspergillus flavus = assay: Antifungal activity against Aspergillus flavus at 5 mg/ml by agar disc diffusion method; details: read-out: DIZ

SMILES	inhibition at 100 µg/mL [1]	zone of inhibition at 5000 µg/mL (Escherichia coli)	zone of inhibition at 5000 µg/mL (Micrococcus luteus)	zone of inhibition at 5000 µg/mL (Bacillus subtilis)	zone of inhibition at 5000 µg/mL (Staphylococcus aureus)	zone of inhibition at 5000 µg/mL (Candida albicans)	zone of inhibition at 5000 µg/mL (Aspergillus flavus)
COc1ccc(N2C(=N)C(=S)N(c3ccc(Cl)cc3)C2=O)cc1	0.5%	23.5 mm	22 mm	20 mm	19.5 mm	22 mm	17.5 mm
N=C1C(=S)N(c2ccc(I)cc2)C(=O)N1Cc1ccccc1	30%	14 mm	12 mm	15 mm	15 mm	13 mm	15 mm
Cc1ccc(N2C(=N)C(=S)N(c3ccc(I)cc3)C2=O)cc1	40%	14 mm	13 mm	16.5 mm	17 mm	17 mm	14 mm
Cc1ccc(N2C(=N)C(=S)N(c3ccc(Br)cc3)C2=O)cc1	20%	16.5 mm	14 mm	18 mm	18 mm	14 mm	15 mm
CSc1ccc(N2C(=N)C(=S)N(c3ccc(Cl)cc3)C2=O)cc1	20%	15.5 mm	15 mm	16.5 mm	16 mm	16.5 mm	15 mm
CSc1ccc(N2C(=N)C(=S)N(c3ccccc3)C2=O)cc1	1%	25.5 mm	25 mm	23.5 mm	24 mm	24 mm	18 mm
Cc1ccc(N2C(=N)C(=S)N(c3ccc(Cl)cc3)C2=O)cc1	10%	17 mm	21 mm	16 mm	12 mm	12 mm	14 mm
CSc1ccc(N2C(=N)C(=S)N(c3ccc(I)cc3)C2=O)cc1	10%	14.5 mm	14 mm	16 mm	16.5 mm	16.5 mm	15 mm
COc1ccc(N2C(=N)C(=S)N(c3ccc(I)cc3)C2=O)cc1	20%	19 mm	18 mm	19.5 mm	18.5 mm	23 mm	18 mm
Cc1ccc(N2C(=N)C(=S)N(c3ccccc3)C2=O)cc1	10%	20 mm	18 mm	21 mm	21.5 mm	22 mm	15 mm
CSc1ccc(N2C(=N)C(=S)N(c3ccc(Br)cc3)C2=O)cc1	40%	15.5 mm	15 mm	19.5 mm	19 mm	16 mm	15 mm
COc1ccc(N2C(=N)C(=S)N(c3ccc(Br)cc3)C2=O)cc1	10%	16 mm	19 mm	18 mm	13 mm	12 mm	18 mm
N=C1C(=S)N(c2ccc(Br)cc2)C(=O)N1Cc1ccccc1	45%	18.5 mm	18 mm	17 mm	15.5 mm	17 mm	15 mm
COc1ccc(N2C(=N)C(=S)N(c3ccccc3)C2=O)cc1	50%	25 mm	25 mm	19 mm	18 mm	21 mm	18 mm
